Series [1] is described as follows: Lipophilicity, log P of the compound. The settings on record: octanol/water. Format: physicochemical.
Series [2] addresses T1, Potassium voltage-gated channel subfamily KQT member 2 (Homo sapiens, UniProt O43526). The experiment in a line: Activation of human Kv7.2 expressed in CHO cells assessed as increase in maximal channel conductance at 0.03 uM in constant voltage pulses by whole cell patch clamp electrophysiology assay. The class given is cell-based. A digest of the protocol: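 Transiently transfected CHO cells (human Kv7.2 cDNA in pcDNA3.1, EGFP marker), recorded 24 h post-transfection by whole-cell patch clamp at 20–22°C; extracellular solution in mM 138 NaCl, 2 CaCl₂, 5.4 KCl, 1 MgCl₂, 10 glucose, 10 HEPES, pH 7.4. Constant voltage pulses before and after 0.03 μM compound; conductance/voltage curves fitted to double Boltzmann for V1/2 and maximal conductance.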
On the technique in general: Patch clamp records ionic current or voltage across a cell membrane.

Series [3] concerns the target Voltage-gated potassium channel, KQT; KCNQ2(Kv7.2)/KCNQ3(Kv7.3) (Homo sapiens) (UniProt O43526+O43525). The experiment in a line: Activation of human Kv7.2/Kv7.3 expressed in CHO cells assessed as increase in channel current amplitude by whole cell patch clamp electrophysiology assay. Format: cell-based. The method, boiled down: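 Human Kv7.2 plus Kv7.3 cDNAs co-transfected into CHO cells; whole-cell patch clamp at 20–22°C, extracellular solution pH 7.4. Drug applied at 0.01–10 μM to test concentration-dependent current increase.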

Series [4] addresses T1, Potassium voltage-gated channel subfamily KQT member 2. The experiment in a line: Activation of human Kv7.2 expressed in CHO cells assessed as current amplitude at 10 uM measured after 200 secs upon drug wash-out at holding potential of -40 mV by whole cell patch clamp electrophysiology assay. Format: cell-based.
Series [5] concerns the target T2, Potassium voltage-gated channel subfamily KQT member 1 (Homo sapiens, UniProt P51787).
T2 sequence (P51787 whole entry): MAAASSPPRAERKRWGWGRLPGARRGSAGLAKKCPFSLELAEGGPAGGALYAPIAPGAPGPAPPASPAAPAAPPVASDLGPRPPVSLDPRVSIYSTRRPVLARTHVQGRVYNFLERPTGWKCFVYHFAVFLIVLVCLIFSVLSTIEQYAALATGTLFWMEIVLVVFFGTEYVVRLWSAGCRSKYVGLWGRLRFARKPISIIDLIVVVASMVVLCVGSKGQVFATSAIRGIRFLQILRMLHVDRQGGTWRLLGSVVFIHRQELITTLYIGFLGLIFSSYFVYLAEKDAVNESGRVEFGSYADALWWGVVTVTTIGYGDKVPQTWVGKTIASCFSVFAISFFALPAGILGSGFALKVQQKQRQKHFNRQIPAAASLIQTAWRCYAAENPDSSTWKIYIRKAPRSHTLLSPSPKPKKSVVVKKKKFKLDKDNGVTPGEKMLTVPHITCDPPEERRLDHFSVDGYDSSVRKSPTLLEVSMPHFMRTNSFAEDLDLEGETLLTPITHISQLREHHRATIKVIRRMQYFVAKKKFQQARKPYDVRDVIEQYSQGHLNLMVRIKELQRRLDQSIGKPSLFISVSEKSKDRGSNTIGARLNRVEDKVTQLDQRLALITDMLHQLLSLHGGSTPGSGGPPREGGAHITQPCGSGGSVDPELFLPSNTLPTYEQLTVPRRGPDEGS
The experiment in a line: Activation of human Kv7.1 expressed in CHO cells assessed as channel current amplitude at 10 uM measured at holding potential of +20 mV and -40 mV by whole cell patch clamp electrophysiology assay. The class given is cell-based.

Series [6] concerns the target T1, Potassium voltage-gated channel subfamily KQT member 2. Description: Activation of human Kv7.2 expressed in CHO cells assessed as maximal steady-state increase in current amplitude at 10 uM measured within 10 secs at holding potential of -40 mV by whole cell patch clamp electrophysiology assay. The class given is cell-based. The method, boiled down:
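Human Kv7.2 transiently expressed in CHO cells, whole-cell patch clamp at 20–22°C, pH 7.4 HEPES-buffered extracellular solution under constant perfusion. Cells held at -80 mV; 3-s ramps -80 to +20 mV with and without compound; current at -40 mV taken as drug/control amplitude ratio, followed over time during application and wash-out; mean ± SEM of ≥3 cells from ≥2 transfections.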

A short description of series [7]: Photostability of compound in pH 7.4 buffer assessed as formation of 4-fluorobenzaldehyde incubated for 6 hrs under visible light irradiation by HPLC analysis.
The subject of a further series is NAT (phase 2 metabolism). The experiment in a line: Drug metabolism in human liver S9 fractions assessed as assessed as NAT-mediated phase 2 metabolism at 1 mM preincubated for 5 mins followed by NADPH addition and measured after 60 mins by RP-UHPLC-DAD analysis relative to control. The class given is ADME, subcellular. The conditions noted are these: read-out: Drug metabolism. The method, boiled down:
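Compound (2 μL of 1 mM stock) in 100 mM phosphate buffer pH 7.4 with pooled human liver S9, preincubated 5 min, then NADPH added, 37°C for 60 min. For UGT: 5 mM UDPGA, alamethicin, 1 mM MgCl added; for NAT: 2 mM DTT, sulfamethazine, 4.5 mM acetyl DL-carnitine, 0.1 U/mL carnitine acetyltransferase. Stopped with ice-cold methanol; RP-UHPLC-DAD; % turnover = 100 − (60 min/0 min concentration × 100).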

A short description of series [8]: Photostability of compound in pH 7.4 buffer assessed as metabolite with phenazinium-dimer formation incubated for 6 hrs under visible light irradiation by HPLC/MS/MS analysis.
The nature of series [9]: Half life in human. The class given is ADME.
In series [10] the target is T3, Potassium voltage-gated channel subfamily KQT member 3 (Homo sapiens, UniProt O43525).
T3 sequence (O43525 whole entry): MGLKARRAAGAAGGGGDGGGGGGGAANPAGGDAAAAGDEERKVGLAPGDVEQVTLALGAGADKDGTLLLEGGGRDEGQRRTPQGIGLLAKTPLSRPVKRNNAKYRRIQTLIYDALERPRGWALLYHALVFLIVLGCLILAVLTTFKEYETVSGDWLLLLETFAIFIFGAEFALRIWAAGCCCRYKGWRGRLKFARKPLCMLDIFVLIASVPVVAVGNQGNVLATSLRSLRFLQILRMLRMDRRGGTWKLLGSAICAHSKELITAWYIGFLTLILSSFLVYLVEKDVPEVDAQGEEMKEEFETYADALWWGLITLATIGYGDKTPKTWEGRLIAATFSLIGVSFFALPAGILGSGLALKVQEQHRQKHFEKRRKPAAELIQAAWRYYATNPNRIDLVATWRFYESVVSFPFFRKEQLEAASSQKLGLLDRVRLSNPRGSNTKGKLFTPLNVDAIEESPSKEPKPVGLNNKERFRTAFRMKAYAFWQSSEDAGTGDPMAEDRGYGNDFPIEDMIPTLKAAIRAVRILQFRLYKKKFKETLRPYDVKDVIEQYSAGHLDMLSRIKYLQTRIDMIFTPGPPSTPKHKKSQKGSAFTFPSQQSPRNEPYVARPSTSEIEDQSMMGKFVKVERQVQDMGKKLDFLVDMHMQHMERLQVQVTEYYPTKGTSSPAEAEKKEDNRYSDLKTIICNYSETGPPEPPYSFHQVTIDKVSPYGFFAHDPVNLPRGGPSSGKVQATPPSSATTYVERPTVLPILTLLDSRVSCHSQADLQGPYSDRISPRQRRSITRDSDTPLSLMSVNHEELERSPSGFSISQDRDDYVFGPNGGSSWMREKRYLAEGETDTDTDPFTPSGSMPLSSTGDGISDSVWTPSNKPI
Description: Activation of human Kv7.3 expressed in CHO cells assessed as increase in channel current amplitude by whole cell patch clamp electrophysiology assay. The class given is cell-based.

Here are results for three molecules from ChEMBL document CHEMBL4402547, “Synthesis and Pharmacological Characterization of Conformationally Restricted Retigabine Analogues as Novel Neuronal Kv7 Channel Activators” (J Med Chem, 2020).

Calls of active or inactive are those of the source. No cut-off for these calls is given here.

One may read the logP as a log measure of how a compound divides between an organic and an aqueous phase. A higher logP goes with higher lipophilicity. As usually defined, the half-life is the time in which the quantity being followed falls by half. A lower half-life goes with rapid decline. As a reminder, the EC50 is the concentration needed to bring the measured effect to its halfway point.

T1 sequence (O43526 whole entry): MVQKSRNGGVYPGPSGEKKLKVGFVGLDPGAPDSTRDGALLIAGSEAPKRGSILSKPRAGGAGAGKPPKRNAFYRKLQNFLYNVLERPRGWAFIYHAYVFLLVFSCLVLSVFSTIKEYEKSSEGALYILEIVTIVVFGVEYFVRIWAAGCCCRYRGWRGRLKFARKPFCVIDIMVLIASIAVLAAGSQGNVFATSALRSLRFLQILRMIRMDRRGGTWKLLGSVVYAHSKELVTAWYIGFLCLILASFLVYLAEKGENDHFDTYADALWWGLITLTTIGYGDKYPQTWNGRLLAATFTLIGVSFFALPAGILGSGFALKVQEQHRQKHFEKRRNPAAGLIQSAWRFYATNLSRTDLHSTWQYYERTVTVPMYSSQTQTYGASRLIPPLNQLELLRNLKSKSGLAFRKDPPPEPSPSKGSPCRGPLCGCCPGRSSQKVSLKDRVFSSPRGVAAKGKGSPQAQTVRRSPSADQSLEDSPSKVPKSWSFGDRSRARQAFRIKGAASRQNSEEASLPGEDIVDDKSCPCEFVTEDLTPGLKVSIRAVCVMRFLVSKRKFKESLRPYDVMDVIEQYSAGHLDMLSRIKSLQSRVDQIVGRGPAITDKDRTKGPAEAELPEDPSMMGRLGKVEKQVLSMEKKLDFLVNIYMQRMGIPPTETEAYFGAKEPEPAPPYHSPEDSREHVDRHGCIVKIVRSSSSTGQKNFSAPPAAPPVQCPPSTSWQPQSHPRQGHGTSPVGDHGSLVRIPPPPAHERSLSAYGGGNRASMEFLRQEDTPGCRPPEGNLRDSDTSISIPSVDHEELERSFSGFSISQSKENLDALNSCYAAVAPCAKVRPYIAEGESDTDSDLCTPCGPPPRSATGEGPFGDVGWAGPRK

As for `CCCCCCC(=O)Nc1ccc2c(ccn2Cc2ccc(C(F)(F)F)cc2)c1`, the logP in series [1] stood at 6.83. Further, in series [2], the outcome was Active. The results for the Activity result in [3] and in [5] were “Dose-dependent effect” and “Not Active”, respectively. Moreover, in [4], the outcome was inactive.
In the case of `CCOC(=O)Nc1ccc(NCc2ccc(F)cc2)cc1N` [EZOGABINE], the result in [6] was Active. Further, the outcome in series [2] was inactive. For the same molecule, the Drug metabolism result in [7] and in [8] was “Metabolite detected” in each case. Further, the metabolised at 1 h, 1000 µM with NAT (phase 2 metabolism) amounted to 3.41%. Moreover, in [5], the Activity result was “Not Active”. This molecule yielded a half-life in series [9] of 6 to 8 h.
In series [1], `CC(C)(C)CC(=O)Nc1ccc2c(ccn2Cc2ccc(C(F)(F)F)cc2)c1` registered a logP of 5.58. Besides, the Activity entry in series [3] was “Dose-dependent effect”. Further, the EC50 in series [10] is 920 nM. Also, the metabolised at 1 h, 1000 µM with NAT (phase 2 metabolism) stood at 12.7%. Further, the outcome in [4] was inactive.
